ChEMBL document CHEMBL4665721, “Mdm2 inhibitors as a platform for the design of P-glycoprotein inhibitors” (Bioorg Med Chem Lett, 2020)
The source made the active and inactive calls. The calls are words filed in the database; no cut-off is given here.

Legend:
HCT-116 = test: Growth inhibition of human p53 -/- NCI-HCT-116 cells upto 10 uM incubated for 48 hrs; format: functional, cell-based; details: dose microM <=10, time 48.0 hrs
In short: (§1)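 Cells plated in DMEM and grown 48 h in 96-well optical-bottom plates before treatment. Compounds were added as 200X dilutions of DMSO stocks and tested up to 10 μM. After 48 h, wells were washed with PBS and monolayer confluence was scored by brightfield imaging. Untreated cells served as controls. Triplicate; mean ± SEM.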

MCF7 = test: Growth inhibition of human MCF7 upto 10 uM incubated for 48 hrs; format: functional, cell-based; details: dose microM <=10, time 48.0 hrs; in short: as §1
NCI-H1299 = test: Growth inhibition of human p53 -/- H1299 cells upto 10 uM incubated for 48 hrs; details: dose microM <=10, time 48.0 hrs
Homo sapiens [1] = species: Homo sapiens; test: Inhibition of P-gp-mediated Rhodamine-123 efflux in human MCF7 cells assessed as Rhodamine-123 accumulation measured after 40 mins by spectrofluorimetry; format: cell-based
In short: (§2)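 Cells in DMEM, 96-well plates, grown to 30% confluency, then co-treated with compounds and Rhodamine 123 (1 μM in solution). Even cell distribution checked by imaging. After 40 min, cells were washed and Rhodamine 123 fluorescence read on a plate reader (ex 488 nm, em 515-575 nm). Signal with 0.5 μM tariquidar in each line set to 100%. Triplicate; mean ± SEM.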

Homo sapiens [2] = species: Homo sapiens; test: Inhibition of P-gp-mediated Rhodamine-123 efflux in human p53 -/- H1299 cells assessed as Rhodamine-123 accumulation measured after 40 mins by spectrofluorimetry
Homo sapiens [3] = species: Homo sapiens; test: Inhibition of P-gp-mediated Rhodamine-123 efflux in human p53 -/- HCT-116 assessed as Rhodamine-123 accumulation measured after 40 mins by spectrofluorimetry; in short: as §2

`COc1cc2c(cc1OC)CN(CCc1ccc(NC(=O)c3cc(OC)c(OC)cc3NC(=O)c3cnc4ccccc4c3)cc1)CC2` was tested, and the inhibition (HCT-116) was “inactive”, the inhibition (MCF7) was “inactive” and the inhibition (NCI-H1299) was “inactive”.
With `CC(C)[C@@H](CS(=O)(=O)C(C)C)N1C(=O)[C@@](C)(CC(=O)O)C[C@H](c2cccc(Cl)c2)[C@H]1c1ccc(Cl)cc1` the inhibition (Homo sapiens [1]) was “inactive”, the inhibition (Homo sapiens [2]) was “Active” and the inhibition (HCT-116) was “Active”. The inhibition (Homo sapiens [3]) was “inactive” and the inhibition (NCI-H1299) was “Active”.
With `O=C(NCc1ccc(F)cc1)c1ccc(/C=C2\C(=O)N(CN3CCN(Cc4cccc(Cl)c4)CC3)c3ccc(Cl)cc32)cc1` the inhibition (Homo sapiens [1]) was “Active”, the inhibition (Homo sapiens [2]) was “Active” and the inhibition (Homo sapiens [3]) was “Active”.
In the case of `COc1ccc(C2=N[C@@H](c3ccc(Cl)cc3)[C@@H](c3ccc(Cl)cc3)N2C(=O)N2CCNC(=O)C2)c(OC(C)C)c1`, the inhibition (Homo sapiens [2]) is reported as “Active”.
For `N[C@H](C(=O)OCCCOC1(c2ccc(Cl)cc2)c2ccccc2C(=O)N1Cc1ccc(Cl)cc1)c1ccccc1` (stereo not given in full), the inhibition (Homo sapiens [1]) was “Active”, the inhibition (Homo sapiens [2]) was “Active” and the inhibition (Homo sapiens [3]) was “Active”.
